Test results as given in PubChem BioAssay.
The source made the active and inactive calls.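 Rule for the calls, unless noted: active = visually confirmed hit in the image check and inhibition above 20%; inconclusive = visually confirmed hit but inhibition not above 20%; inactive = no visual hit in the image check.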

Experiments:
[1] = inhibitors of TNFa-induced NFkB p65 translocation, primary screen, imaging, HUVEC, MLSMR starter and 10KST1 sets (AID 438;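 active = inhibition above 20% together with a positive visual image hit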;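 note: compound added about 3h40 before a 20 min TNFalpha stimulation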;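 for inhibition: signal is the nuclear over cytoplasmic p65 intensity ratio per well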); settings: HUVEC TNFa-induced p65 nuclear translocation; cell count: measured here: nuclei count (cytotoxicity indicator), at 2.08 µM; inhibition: at 2 µM, stronger effect = higher value, 0% TNFa-plus-vehicle, 100% no-TNFa wells
[2] = endothelial E-selectin expression blockers – imaging, HUVEC, immunofluorescence, MLSMR starter and 10KST1 sets, primary screen (AID 487); settings: HUVEC TNFalpha-induced E-selectin immunofluorescence imaging, at 2 µM; inhibition: stronger effect = higher value; nuclei count: measured here: cell number, toxicity;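 for inhibition: signal is fraction of cell area covered by stained E-selectin grains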;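 for nuclei count: 100% = median nuclei count of all wells on the same plate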
[3] = Primary imaging screen for DUSP6 inhibitors that restore phospho-Erk in transfected HeLa cells, chemical complementation (AID 609;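 active = compounds giving at least 50% inhibition in the cell-based MKP-3 phosphatase rescue imaging test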;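 for inhibition: phospho-Erk level distribution per well compared with pooled transfected vehicle control wells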); settings: HeLa MKP-3 transfected, phospho-Erk imaging KS statistic, at 10 µM, cells stimulated with TPA for 15 min
[4] = molecular target: Dual specificity protein phosphatase 6 (Homo sapiens) (UniProt Q16828); experiment: as above; settings: HeLa MKP-3 transfected, phospho-Erk imaging KS statistic; at 10 µM; stronger effect = higher value; cells stimulated with TPA for 15 min
Chain of Dual specificity protein phosphatase 6 (Homo sapiens) (Q16828 whole entry, looked up): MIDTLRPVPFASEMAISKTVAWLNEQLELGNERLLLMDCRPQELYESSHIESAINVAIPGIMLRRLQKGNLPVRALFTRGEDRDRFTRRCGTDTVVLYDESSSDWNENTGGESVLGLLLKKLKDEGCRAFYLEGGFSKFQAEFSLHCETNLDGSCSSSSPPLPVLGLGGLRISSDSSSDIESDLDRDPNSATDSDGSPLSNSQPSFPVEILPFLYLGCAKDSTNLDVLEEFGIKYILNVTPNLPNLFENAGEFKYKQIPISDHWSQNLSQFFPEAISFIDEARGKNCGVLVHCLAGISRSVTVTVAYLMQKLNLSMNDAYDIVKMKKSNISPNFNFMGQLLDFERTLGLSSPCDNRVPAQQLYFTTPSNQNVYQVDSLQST

[5] = molecular target: Voltage-gated potassium channel subunit beta-2 (Rattus norvegicus) (UniProt P62483); experiment: inhibitors of rat Kvbeta2 reductase activity – biochemical, NADPH fluorescence, primary screen (AID 622;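 active = fluorescence slope higher than the sample average by over 3 SD, cut at about -0.22 in these data, passing the limit was not always enough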;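 note: slope of raw intensity against log time taken from 70 to 1610 s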); settings: recombinant KvBeta, 4-cyanobenzaldehyde reduction, at 10 µM, stronger effect = higher value
Chain of Voltage-gated potassium channel subunit beta-2 (Rattus norvegicus) (P62483 whole entry, looked up): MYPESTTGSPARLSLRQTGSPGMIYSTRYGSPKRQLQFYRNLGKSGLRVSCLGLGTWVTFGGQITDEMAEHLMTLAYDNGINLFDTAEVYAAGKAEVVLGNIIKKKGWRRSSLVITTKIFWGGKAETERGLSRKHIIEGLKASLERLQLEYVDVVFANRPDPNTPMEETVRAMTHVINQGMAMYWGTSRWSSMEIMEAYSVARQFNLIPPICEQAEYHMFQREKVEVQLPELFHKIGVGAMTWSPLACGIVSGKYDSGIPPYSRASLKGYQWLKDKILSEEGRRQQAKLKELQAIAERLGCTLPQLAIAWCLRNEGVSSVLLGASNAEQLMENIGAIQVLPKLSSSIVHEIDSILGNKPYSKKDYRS

[6] = molecular target: Voltage-gated potassium channel subunit beta-2 (Rattus norvegicus) (UniProt P62483); experiment: enhancers of rat Kvbeta2 NADPH turnover – biochemical, NADPH fluorescence, primary screen (AID 623;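 active = NADPH fluorescence slope more negative than the mean of all samples by about 3 SD, 99.7% confidence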;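 note: fluorescence intensity change per second fitted from 20 to 320 s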); settings: Recombinant KvBeta, NADPH fluorescence decrease slope, 10 min; at 10 µM; stronger effect = lower value
[7] = molecular target: Alpha-2C adrenergic receptor (Homo sapiens) (UniProt P18825); experiment: compounds altering alpha2C-coupled GIRK flux – cell-based, HEK293 alpha2C/GIRK1/2, thallium flux, primary screen (AID 624;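 active = fluorescence slope after compound addition differing from the mean of all screened samples at 99.7% confidence, in either direction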;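 note: slope of fluorescence ratio to pre-addition baseline per second over 15 to 24 s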); settings: thallium flux BTC fluorescence, at 10 µM, actives lie on both sides
Chain of Alpha-2C adrenergic receptor (Homo sapiens) (P18825 whole entry, looked up): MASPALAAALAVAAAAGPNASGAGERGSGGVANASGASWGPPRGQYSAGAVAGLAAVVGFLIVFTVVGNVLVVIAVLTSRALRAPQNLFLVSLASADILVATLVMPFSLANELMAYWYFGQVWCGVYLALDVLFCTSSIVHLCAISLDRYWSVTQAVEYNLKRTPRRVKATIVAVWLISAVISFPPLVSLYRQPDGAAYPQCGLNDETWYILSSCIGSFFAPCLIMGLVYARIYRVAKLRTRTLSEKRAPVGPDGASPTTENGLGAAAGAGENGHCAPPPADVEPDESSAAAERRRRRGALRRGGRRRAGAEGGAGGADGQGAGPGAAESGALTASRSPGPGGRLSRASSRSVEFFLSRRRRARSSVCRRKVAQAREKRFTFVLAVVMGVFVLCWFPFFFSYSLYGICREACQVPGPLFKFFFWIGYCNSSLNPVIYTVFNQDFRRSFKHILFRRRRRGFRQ

[8] = inhibitors of larval lipid processing in zebrafish, primary screen, whole organism, PED6 fluorescence, gall bladder and intestine (AID 686;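 active = a full or partial loss of lipid-probe fluorescence in the fish gall bladder, intestine or both, judged by eye; inactive = no fluorescence loss, or compound toxic to the fish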;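 note: larvae 5 to 7 days old with five fish per well; signal comes from phospholipase A2 cleavage of quenched PED6 carried via bile; overnight exposure to compound and PED6 before scoring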); settings: Zebrafish larvae PED6 lipid processing, fluorescence scoring; screened at 20 µM (by protocol)
In short: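 Test system – live zebrafish larvae aged 5-7 days, whole organism · Buffer or medium – E3 fish medium · Reagent – quenched phospholipase substrate PED6, 100 nM final, ingested by larvae · Doses – 20 µM single dose · Incubation – overnight compound and PED6 incubation · Technique – visual fluorescence microscopy scoring of gall bladder, gut · Read-out basis – visual per-well fluorescence inhibition score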

[9] = loss of swimming-algae plug formation – whole organism, Chlamydomonas reinhardtii, WT vs cilia-less mutant, absorbance, 96-well, primary screen (AID 463189;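 active = inhibition at or above 50% relative to wild type and mutant plate controls; inactive = inhibition below 50%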;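 note: 0% = wild type cc124 cells in DMSO and 100% = ciliumless bld1 mutant cells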); settings: Chlamydomonas reinhardtii gravitaxis, OD600 absorbance, 2 days; at 10 µM; stronger effect = higher value
[10] = measured here: cell density z-score
[11] = measured here: nuclear c-Myc green intensity z-score
[12] = measured here: nuclear pErk red intensity z-score, stronger effect = higher value

Compound	cell count [1]	inhibition [1]	inhibition [2]	nuclei count [2] [%]	z-score [3, 10]	z-score [3, 11]	z-score [3, 12]	inhibition [4]	fluorescence slope [5]	NADPH fluorescence slope [6]	slope [7]	outcome [8]	inhibition [9]
Cc1nn(C)cc1CNC(=O)c1ccc(Br)o1	507	-14.6% (inactive)	-66.6% (inactive)	111	0.29	0.777	-0.409	10.1% (inactive)	-0.444 (inactive)	-3.5e-08 (inactive)	0.00689 (inactive)	inactive	0.36% (inactive)
Cc1ccc(/C=c2\sc3n(c2=O)CN(c2ccc(Br)cc2)CN=3)o1	367	-0.5% (inactive)	-127% (inactive)	137	1.52	-1.23	-1.08	22.7% (inactive)	-0.389 (inactive)	-1.9e-05 (inactive)	0.00432 (inactive)	inactive	-6.84% (inactive)
C=COC(=O)CSc1nc(-c2cccs2)ccc1C#N	659	-10.8% (inactive)	-26.9% (inactive)	152	-1.42	1.7	0.138	-5.62% (inactive)	-0.385 (inactive)	-2.3e-06 (inactive)	0.0065 (inactive)	inactive	8.37% (inactive)
COc1ccc(-c2oc3ncn4nc(Cc5ccccc5)nc4c3c2-c2ccc(OC)cc2)cc1	561	-7.8% (inactive)	-106% (inactive)	175	0.18	0.751	0.443	-6.06% (inactive)	-0.319 (inactive)	-1.7e-05 (inactive)	0.0116 (inactive)	inactive	-5.31% (inactive)
CCN=C1SC(C(=O)Nc2ccc(Cl)c(Cl)c2)CC(=O)N1CC (centres undefined)	388	-0.4% (inactive)	-56.6% (inactive)	133	1.74	-1.1	-1.57	7.42% (inactive)	-0.423 (inactive)	-0.000131 (inactive)	0.00577 (inactive)	inactive	0.946% (inactive)
Cc1cc2c(c(=O)n1Cc1cccnc1)C(c1ccccc1)C(C#N)=C(N)O2 (centres undefined)	550	-28.8% (inactive)	-50% (inactive)	160	-0.164	-2.06	-1.42	-6.06% (inactive)	-0.537 (inactive)	-2.7e-05 (inactive)	0.00757 (inactive)	inactive	22.9% (inactive)
COCCCNC(=O)C(C#N)c1nc2ccccc2nc1N1CCN(Cc2ccccc2)CC1 (centres undefined)	630	-5.8% (inactive)	-33.3% (inactive)	156	-0.882	-0.494	-0.556	-8.27% (inactive)	-0.472 (inactive)	-0.00034 (inactive)	0.00118 (inactive)	inactive	33.7% (inactive)
Cc1ccc(N(CN2C(=O)NC(C)(C)C2=O)CN2C(=O)NC(C)(C)C2=O)cc1	465	5.9% (inactive)	-355% (inactive)	156	0.539	0.101	0.322	2.71% (inactive)	-0.315 (inactive)	-9.5e-06 (inactive)	0.00542 (inactive)	inactive	5.64% (inactive)
CCOC(=O)c1c(C)n(C)c2ccc(OC)c(NC(=O)CN3CCSCC3)c12	331	-7.1% (inactive)	35.2% (inactive)	91.7	-1.52	-0.0806	1.39	5.42% (inactive)	-0.449 (inactive)	-1.5e-05 (inactive)	0.0065 (inactive)	inactive	37% (inactive)
COc1cccc(NC(=O)CSC2=C(C#N)C(c3ccco3)C3=C(CCCC3=O)N2)c1 (centres undefined)	474	-0.1% (inactive)	-19.9% (inactive)	101	0.0221	-0.732	2.07	-3.98% (inactive)	-0.506 (inactive)	-6.2e-05 (inactive)	0.00557 (inactive)	inactive	2.98% (inactive)
COc1ccc(CNC(=O)c2c(C)cc(=O)oc2C)cc1OC	446	1.8% (inactive)	-121% (inactive)	167	0.057	0.328	1.22	-1.12% (inactive)	-0.427 (inactive)	-4.8e-05 (inactive)	0.00518 (inactive)	inactive	-7.01% (inactive)
O=C(N(c1ccccc1)c1ccccc1)n1ccnc1	543	-15.7% (inactive)	-71.5% (inactive)	169	-1.35	-0.0585	1.08	-11.5% (inactive)	-0.487 (inactive)	-5.7e-05 (inactive)	0.00471 (inactive)	inactive	-0.901% (inactive)
Cc1c(C(=O)O)c(=S)sn1CCOc1ccccc1	646	-1.9% (inactive)	16.3% (inactive)	159	0.114	1.14	0.102	14% (inactive)	-0.256 (inactive)	1.3e-05 (inactive)	0.00412 (inactive)	inactive	4.87% (inactive)
